The text below walks through data of ChEMBL document CHEMBL2311260, “Dual action spirobicycloimidazolidine-2,4-diones: antidiabetic agents and inhibitors of aldose reductase-an enzyme involved in diabetic complications” (Bioorg Med Chem Lett, 2013).

For test [1], the species on record is Rattus norvegicus. The test is described as follows: Antidiabetic activity in albino rat diabetic model assessed as plasma glucose level measured after 3 hrs (reference value: 263 +/- 10.67 mg/dl). It is filed as functional.
Test [2] in a line: Inhibition of calf ALR2. More on the design: species or system Bos taurus. The method in brief:
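Partially purified ALR2 extracted from calf eye. D,L-glyceraldehyde was the substrate with NADPH as cofactor, and sulindac served as reference. IC50 values are given ± SEM from n = 3. Kinetics were also run with inhibitor at 20 µM, varying substrate or NADPH for Km and inhibition type.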

The species named for test [3] is Rattus norvegicus. Description: Antidiabetic activity in albino rat diabetic model assessed as plasma glucose level measured after 6 hrs (reference value: 285 +/- 8.66 mg/dl). It is filed as functional.
Test [4] is filed under the species Rattus norvegicus. The test is described as follows: Antidiabetic activity in albino rat diabetic model assessed as plasma glucose level measured after 2 hrs (reference value: 251 +/- 2.91 mg/dl). It is filed as functional.
The species named for test [5] is Rattus norvegicus. Description: Antidiabetic activity in albino rat diabetic model assessed as plasma glucose level measured after 7 hrs (reference value: 280 +/- 6.51 mg/dl). In kind it is functional.
Test [6] is filed under the species Rattus norvegicus. The test is described as follows: Antidiabetic activity in albino rat diabetic model assessed as plasma glucose level measured after 4 hrs (reference value: 291 +/- 6.40 mg/dl). In kind it is functional.
The species entered for test [7] is Rattus norvegicus. Description: Antidiabetic activity in albino rat diabetic model assessed as plasma glucose level measured after 1 hr (reference value: 274 +/- 4.73 mg/dl). In kind it is functional.
The species named for test [8] is Rattus norvegicus. Description: Antidiabetic activity in albino rat diabetic model assessed as plasma glucose level measured after 5 hrs (reference value: 275 +/- 3.53 mg/dl). In kind it is functional.
Test [9] can be described thus: Inhibition of calf ALR1. Further details: species or system Bos taurus. Summed up:
(§1)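 ALR1 (aldehyde reductase) partially purified from calf kidney. Values are IC50 ± SEM in µM, or percent inhibition at 0.6 mM. Valproic acid served as positive control to validate the assay.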

Test [10] is filed under the species Bos taurus. Description: Inhibition of calf ALR1 at 0.6 mM. Summed up:
as §1

Structures are written as SMILES.

Usually IC50 stands for the point on the concentration scale where inhibition reaches its midpoint. Lower therefore signals inhibition by little substance. As for `COc1ccc(S(=O)(=O)N2C(=O)NC3(CC4CCC3C4)C2=O)cc1` (stereo unspecified), the Activity in [1] stood at 544 mg/dL; in test [3] it was 600 mg/dL; in test [4], 353 mg/dL; in test [5], 620 mg/dL; in [6] it was 570 mg/dL; in test [7] it was 413 mg/dL. Further, the Activity in test [8] came to 565 mg/dL. The IC50 in test [2] is 4.4 µM; in [9] it was 40.2 µM.
`CC1=C(CC(=O)O)c2cc(F)ccc2/C1=C\c1ccc([S+](C)[O-])cc1` (stereo unspecified) [SULINDAC] showed an IC50 in test [2] of 0.293 µM.
A word on the inhibition: it is the relative decrease from the control value, in per cent. Turning to `O=C1NC2(CC3CCC2C3)C(=O)N1S(=O)(=O)c1ccc(Br)cc1` (stereo unspecified), the inhibition in test [10] is 43.2%. The Activity was 357 mg/dL in test [1]; 337 mg/dL in test [3]; 273 mg/dL in test [4]; 245 mg/dL in [5]; 353 mg/dL in test [6]; 289 mg/dL in test [7]. Also, in test [8], the Activity came to 352 mg/dL. This molecule also returned an IC50 in test [2] of 15.4 µM.
In turn, `O=C1NC2(CC3CCC2C3)C(=O)N1S(=O)(=O)c1ccc2ccccc2c1` (stereo unspecified) showed an inhibition in test [10] of 36.8%. In addition, the Activity in test [1] was 393 mg/dL; in [3] it was 414 mg/dL; in test [4], 389 mg/dL; in [5], 430 mg/dL; in test [6], 471 mg/dL; in test [7], 210 mg/dL. For the same molecule, the Activity in test [8] was 401 mg/dL. In [2], this molecule yielded a half-maximal inhibitory concentration (IC50) of 3.8 µM.
`Cc1ccc(S(=O)(=O)N2C(=O)NC3(CC4CCC3C4)C2=O)cc1` (stereo unspecified): the Activity in test [1] turned out to be 305 mg/dL; in [3], 128 mg/dL; in test [4], 421 mg/dL; in test [5] it was 114 mg/dL; in test [6], 225 mg/dL; in [7], 506 mg/dL. Further, the Activity in test [8] was 163 mg/dL. The values for the half-maximal inhibitory concentration (IC50) in [2] and in test [9] were 1.8 µM and 117 µM, respectively.
As for `O=C1NC2(CC3CCC2C3)C(=O)N1S(=O)(=O)c1ccc([N+](=O)[O-])cc1` (stereo unspecified), the Activity came out at 482 mg/dL in test [1]; 502 mg/dL in [3]; 429 mg/dL in [4]; 542 mg/dL in [5]; 421 mg/dL in test [6]; 399 mg/dL in [7]. In addition, in test [8], the Activity was 349 mg/dL. For the same molecule, the figures for the IC50 in test [2] and in test [9] were 13.1 µM and 44.8 µM, respectively.
For `O=C1NC2(CC3CCC2C3)C(=O)N1S(=O)(=O)c1ccc(Cl)cc1` (stereo unspecified), the Activity in test [1] was 283 mg/dL; in test [3], 143 mg/dL; in test [4], 287 mg/dL; in test [5], 128 mg/dL; in test [6], 280 mg/dL; in test [7], 392 mg/dL. In addition, the Activity in [8] was 215 mg/dL. The results for the IC50 in test [2] and in [9] were 5.59 µM and 61.1 µM, respectively.
For `COc1ccc(Cl)cc1C(=O)NCCc1ccc(S(=O)(=O)NC(=O)NC2CCCCC2)cc1` [GLYBURIDE], the Activity in test [1] was 250 mg/dL; in [3], 170 mg/dL; in [4], 289 mg/dL; in test [5] it was 150 mg/dL; in test [6], 239 mg/dL; in [7] it was 350 mg/dL. Besides, the Activity in [8] stood at 220 mg/dL.
In turn, `O=C1c2ccccc2C(=O)c2cc(S(=O)(=O)N3C(=O)NC4(CC5CCC4C5)C3=O)ccc21` (stereo unspecified) gave an inhibition in test [10] of 41.6%. The Activity in test [1] came out at 338 mg/dL; in test [3], 99 mg/dL; in [4], 399 mg/dL; in [5], 86 mg/dL; in test [6], 281 mg/dL; in [7], 460 mg/dL. Further, the Activity in [8] was 187 mg/dL. In [2], this molecule showed an IC50 of 4.5 µM.
